Assay results published in ChEMBL document CHEMBL1138519, “Modulating retinoid X receptor with a series of (E)-3-[4-hydroxy-3-(3-alkoxy-5,5,8,8-tetramethyl-5,6,7,8-tetrahydronaphthalen-2-yl)phenyl]acrylic acids and their 4-alkoxy isomers” (J Med Chem, 2009).
Active and inactive are the calls of the source. The rule behind the calls is not given here.

Assays:
[1] = target: T1, Retinoic acid receptor RXR-beta (Homo sapiens) (UniProt P28702); assay: Antagonist activity at Gal4-tagged human RXRbeta receptor expressed in human HeLa cells assessed as inhibition of CD3254-induced transcription at >=10 uM by luciferase reporter assay; format: functional, cell-based
T1 sequence (whole entry): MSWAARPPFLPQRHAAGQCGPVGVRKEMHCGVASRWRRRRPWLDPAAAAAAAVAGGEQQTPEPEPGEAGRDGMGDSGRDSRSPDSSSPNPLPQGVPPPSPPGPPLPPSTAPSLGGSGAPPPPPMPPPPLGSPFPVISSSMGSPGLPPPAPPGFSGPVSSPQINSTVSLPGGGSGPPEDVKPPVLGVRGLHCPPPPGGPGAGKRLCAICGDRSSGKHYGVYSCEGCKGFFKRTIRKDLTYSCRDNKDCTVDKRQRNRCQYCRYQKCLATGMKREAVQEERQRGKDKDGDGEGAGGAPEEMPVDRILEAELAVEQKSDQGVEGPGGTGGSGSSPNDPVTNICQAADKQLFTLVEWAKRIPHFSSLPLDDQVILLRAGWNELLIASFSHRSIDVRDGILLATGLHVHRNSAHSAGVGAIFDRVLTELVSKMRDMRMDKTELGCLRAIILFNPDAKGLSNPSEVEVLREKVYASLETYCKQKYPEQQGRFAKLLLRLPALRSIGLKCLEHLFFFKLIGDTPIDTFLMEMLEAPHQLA
How it was run: (§1)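 Gal4-hRXRβ/(Gal4)5-β-globin-luciferase HeLa reporter cells, maintained in DMEM with 5% FCS and selection antibiotics. Cells were co-treated for 16 h at 37 °C with 3 nM of the reference RXR agonist and increasing compound concentrations. After lysis, luciferase was read as RLU to measure antagonism of agonist-induced transcription.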

[2] = target: T1, Retinoic acid receptor RXR-beta (Homo sapiens); assay: Activity at Gal4-tagged human RXRbeta receptor expressed in human HeLa cells assessed as relative transcriptional activity by luciferase reporter assay relative to CD3254; format: cell-based; parameters: concentration or dose not given beside the values
How it was run: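 HeLa cells stably carrying a Gal4-hRXRβ chimera (RXRβ LBD fused to the GAL4 DBD) and a (Gal4)5-β-globin-luciferase reporter. Cells were grown in DMEM with 5% FCS plus G418, puromycin, hygromycin and gentamycin. They were exposed to increasing compound concentrations for 16 h at 37 °C and 5% CO2, then washed, lysed, and read for luciferase luminescence (RLU).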

[3] = target: T2, Retinoic acid receptor alpha/Retinoid X receptor alpha (Homo sapiens) (UniProt P10276+P19793); assay: Activity at RARalpha/RXRalpha ligand binding domain assessed as stabilization of RXR helix H12 by fluorescence anisotropy; format: protein-complex assay
How it was run: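 RARα-RXRα LBD heterodimer, 0.120 µM, carrying a fluorescent dye attached to the RXRα C-terminus. Steady-state anisotropy was read with excitation at 470 nm and emission at 530 nm, with ligand at saturating concentration. At least three independent measurements were made per sample.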

[4] = target: T2, Retinoic acid receptor alpha/Retinoid X receptor alpha (Homo sapiens); assay: Activity at RARalpha/RXRalpha ligand binding domain assessed as stabilization of RXR helix H12 by fluorescence anisotropy in presence of up to 10 uM coactivator peptide TIF-NR2; format: protein-complex assay
How it was run: (§2)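 Heterodimer (0.120 µM, dye on the RXRα C-terminus) with 10 µM ligand. Anisotropy was read at excitation 470 nm and emission 530 nm, with at least three independent measurements.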

[5] = target: T2, Retinoic acid receptor alpha/Retinoid X receptor alpha (Homo sapiens); assay: Activity at RARalpha/RXRalpha ligand binding domain assessed as stabilization of RXR helix H12 by fluorescence anisotropy in presence of 1 uM coactivator peptide TIF-NR2; format: protein-complex assay; how it was run: as §2
[6] = target: T1, Retinoic acid receptor RXR-beta (Homo sapiens); assay: Antagonist activity at Gal4-tagged human RXRbeta receptor expressed in human HeLa cells assessed as inhibition of CD3254-induced transcription at 1 uM by luciferase reporter assay; format: functional, cell-based; how it was run: as §1

SMILES: CCOc1cc(-c2cc(/C=C/C(=O)O)ccc2O)cc2c1C(C)(C)CCC2(C)C
- Activity [1]: Active
- Activity [2]: > 10%
- Activity [3]: inactive
- Activity [4]: Active

SMILES: CCCOc1cc(-c2cc(/C=C/C(=O)O)ccc2O)cc2c1C(C)(C)CCC2(C)C
- Activity [1]: Active
- Activity [2]: > 10%
- Activity [3]: inactive
- Activity [4]: Active

SMILES: Cc1cc2c(cc1-c1cc(/C=C/C(=O)O)ccc1O)C(C)(C)CCC2(C)C
- Activity [5]: Active

SMILES: CCCCCOc1cc2c(cc1-c1cc(/C=C/C(=O)O)ccc1O)C(C)(C)CCC2(C)C
- Activity [6]: Active
- Activity [2]: inactive
- Activity [3]: inactive
- Activity [4]: inactive

SMILES: CCCCCCOc1cc(-c2cc(/C=C/C(=O)O)ccc2O)cc2c1C(C)(C)CCC2(C)C
- Activity [1]: Active
- Activity [2]: > 10%
- Activity [3]: inactive
- Activity [4]: Active

SMILES: CCCCCOc1cc(-c2cc(/C=C/C(=O)O)ccc2O)cc2c1C(C)(C)CCC2(C)C
- Activity [1]: Active
- Activity [2]: > 10%
- Activity [3]: inactive
- Activity [4]: Active

SMILES: CCCCOc1cc(-c2cc(/C=C/C(=O)O)ccc2O)cc2c1C(C)(C)CCC2(C)C
- Activity [1]: Active
- Activity [2]: > 10%
- Activity [3]: inactive
- Activity [4]: Active

SMILES: COc1cc(-c2cc(/C=C/C(=O)O)ccc2O)cc2c1C(C)(C)CCC2(C)C
- Activity [1]: Active
- Activity [2]: > 30%
- Activity [3]: inactive
- Activity [4]: Active

SMILES: CCCCCCOc1cc2c(cc1-c1cc(/C=C/C(=O)O)ccc1O)C(C)(C)CCC2(C)C
- Activity [4]: inactive
